TRPML3 agonist – agonists of human TRPML3 channel; Q8TDD5; 220,000 compounds, 0.29% hits; HEK293 TRPML3-YFP, Fluo-8 calcium fluorescence; 100% = the carbachol control signal; activation, % at 3 µM;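 active means activation above its plate's cutoff, the mean activation of the plate's test wells plus 3 SD, cut at about 12% in these data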
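Test system – HEK293 line with stable expression of human TRPML3-YFP channel · Control set – carbachol 87 µM final as high control (100%), DMSO as low control (0%) · Signal – Fluo-8 calcium dye fluorescence, ex 470-495, em 515-575 nm · Incubation – 1-h 37 °C dye load, 5-s basal, 120-s post-compound reads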
OXTR potentiator – human OXTR potentiation; AID 2445; 320,000 compounds, 0.061% hits; CHO-OTR cells, Fluo-8 calcium fluorescence, potentiator mode; 0% = oxytocin EC15, 100% = EC100; P30559; activation, % at 3 µM;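 active means activation above that plate's cutoff, the mean activation of tested compounds plus 3 SD, cut at about 6.6% in these data, passing the limit was not always enough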
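System: human OTR in CHO cells; Also added: sub-maximal oxytocin, roughly EC15; Timing: compound 6 min at room temperature before oxytocin, 100 s read; Technique: Fluo-8 intracellular calcium fluorescence, ex 470-495, em 515-575 nm; Controls: oxytocin EC15 low and EC100 high; Replication: singlicate.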
OXTR ag – agonists of human oxytocin receptor. 320,000 compounds, 0.32% hits. CHO-OTR cells, Fluo-8 calcium fluorescence; normalized: DMSO 0%, oxytocin 100%. activation, % at 3 µM. AID 2435. P30559;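 active means activation above the mean of all tested compounds plus 3 SD, cutoff set per screening run, cut at about 20% in these data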;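 further: peak over basal fluorescence ratio from a 100 s FLIPR kinetic read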
V1R ag counter – activates human V1a receptor in oxytocin agonist counter-screen; 320,000 compounds, 0.25% hits; activation, % at 3 µM; CHO-V1R cells, Fluo-8 calcium fluorescence, agonist mode; 0% DMSO, 100% 3 nM vasopressin; P37288; AID 2797;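 active means activation above the mean activation of all tested compounds plus 3 SD, per screening run, cut at about 20% in these data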;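 further: signal is peak over basal fluorescence ratio across a 100 second FLIPR read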
Target sequence (P37288 whole entry, looked up): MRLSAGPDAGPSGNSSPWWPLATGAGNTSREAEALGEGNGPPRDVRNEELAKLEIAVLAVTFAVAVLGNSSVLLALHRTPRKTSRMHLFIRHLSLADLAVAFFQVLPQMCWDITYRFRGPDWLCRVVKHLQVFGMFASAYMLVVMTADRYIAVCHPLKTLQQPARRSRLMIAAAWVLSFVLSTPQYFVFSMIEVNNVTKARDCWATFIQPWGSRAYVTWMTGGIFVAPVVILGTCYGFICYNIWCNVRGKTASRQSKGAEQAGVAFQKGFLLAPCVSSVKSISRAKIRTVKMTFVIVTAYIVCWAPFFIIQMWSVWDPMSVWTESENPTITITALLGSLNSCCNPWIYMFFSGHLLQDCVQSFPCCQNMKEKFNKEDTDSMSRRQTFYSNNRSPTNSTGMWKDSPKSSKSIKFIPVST
TRPN1 ag – zebrafish TRPN1 (NompC) channel agonism; HEK293 zebrafish TRPN1-YFP, Fluo-8 calcium fluorescence; 100% = response to 87 µM carbachol; activation, % at 3 µM; 220,000 compounds, 0.18% hits;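 active means activation above its plate's cutoff, the mean activation of test wells on that plate plus 3 SD, cut at about 19% in these data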
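Assay system: Zebrafish TRPN1-YFP in HEK293 cells | Incubation: Dye loading 1 h at 37 °C, then 30 min room temperature | Measured by: Kinetic Fluo-8 fluorescence, ex 470-495, em 515-575 nm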
Numbers stand for hits; . = inactive; / = no result given; + = active, no number. In the library only some 0.55% were active in any assay of this set; here they are far more common.

SMILES | TRPML3 agonist | OXTR potentiator | OXTR ag | V1R ag counter | TRPN1 ag
N#C/C(=C(/O)C(Cl)(Cl)Cl)c1nc2ccccc2[nH]1 | . | . | . | . | 20
Cc1cccnc1NC(=O)CSc1ccc2c(c1)OCCO2 | / | . | . | . | /
CSc1cccc(NC(=O)C2CCCN2S(=O)(=O)c2ccc(Br)s2)c1 (stereo unspecified) | . | . | . | . | .
O=C1/C(=C\c2cc([N+](=O)[O-])ccc2O)SC(=S)N1Cc1ccc(Cl)cc1 | / | . | 96 | 67 | /
CCN(CC)c1ccc2cc(-c3nc4ccccc4[nH]3)c(=O)oc2c1 | 55 | . | 323 | 288 | 128
CCCCCc1ccc(OCCCC[n+]2ccccc2)c(CCCCC)c1 | . | . | . | . | .
CC(=O)N1C(=O)C(=C2C=C(C)OC(C)=C2)c2ccccc21 | . | . | . | . | 26
COc1cc(/C=C2/SC(=S)N(Cc3ccccc3)C2=O)ccc1O | / | . | 28 | 36 | /
Cc1ccc(S(=O)(=O)CC(=O)c2cc(C)c(O)c(C)c2)cc1 | . | . | . | . | .
CCOc1ccc(NS(=O)(=O)c2ccc(C(=O)NCc3ccccn3)cc2)cc1 | / | . | 31 | 27 | /
COc1cc(/C=C2\SC(=S)N(C(C(=O)O)c3ccccc3)C2=O)ccc1O (stereo unspecified) | 27 | . | 33 | 49 | 40
COc1ccc(C2=CC(=O)CCC2)cc1 | / | . | . | . | /
Nc1nc2ccc(NC(=O)c3ccco3)cc2s1 | / | . | . | . | /
Oc1c(C=Nc2cccc3cccnc23)sc2ccccc12 | . | . | 48 | 65 | .
Cc1ccc(NC(=O)Nc2cccc([N+](=O)[O-])c2)cc1F | 12 | . | . | . | 23
CCN(CC)c1ccc(C2Nc3cccc4cccc(c34)N2)c(O)c1 | . | . | 32 | . | .
CCOC(=O)N1CCC(NC(=O)C2CCN(S(=O)(=O)c3cccc4cccnc34)CC2)CC1 | . | . | . | . | .
CCCCCCn1c(=O)[nH]c2nc3cc(N)c(C)cc3nc2c1=O | 15 | / | / | / | 42
O=C(Nc1cccnc1)c1ccc(COc2cc(Cl)ccc2Cl)o1 | . | . | . | . | .
COc1ccccc1-c1cc(C(=O)NC2CCN(C)CC2)c2ccc(Cl)c(C)c2n1 | / | . | 20 | . | /
CC(=O)c1sc2nsc(SCCN3CCCCC3)c2c1N | . | . | . | . | .
CC(CCc1ccccc1)NCc1cccc2ccccc12 (stereo unspecified) | / | . | . | . | /
CCc1cccc2sc(N3CCN(C(=O)c4ccc([N+](=O)[O-])o4)CC3)nc12 | / | . | . | . | /
CCOC(=O)CCc1cnccc1-c1cccc(OC)c1O | / | . | . | . | /
CCC1(c2ccc(F)cc2)NC(=O)N(CC(=O)c2cc(C)n(C3CC3)c2C)C1=O (stereo unspecified) | / | . | 31 | 30 | /
SMILES | TRPML3 agonist | OXTR potentiator | OXTR ag | V1R ag counter | TRPN1 ag
O=C1CCN(Cc2ccccc2)C=C1c1ccc(Br)cc1 | / | . | . | . | /
CN1C(=O)c2cccc3c(N(C)C)ccc(c23)C1=O | / | . | 23 | 23 | /
CCOC(=O)CN1C(=O)S/C(=C/C=C/c2ccc(N(C)C)cc2)C1=O | . | . | 26 | 28 | .
COc1cc(/C=C2\SC(=S)N(NC(=O)c3ccc(O)c(OC)c3)C2=O)ccc1O | / | . | 37 | 29 | /
CNc1ccc2c3c(cccc13)C(=O)N(C)C2=O | / | . | 192 | 314 | /
CCOc1ccc(NS(=O)(=O)c2ccc(C(=O)NCc3ccncc3)cc2)cc1 | / | . | . | . | /
CC(C)n1cc(CN2CCCC(C(=O)Nc3cccc(-c4cc5ccccc5[nH]4)c3)C2)cn1 (stereo unspecified) | / | . | 24 | 26 | /
O=C(CCCOc1ccccc1)NC(=S)Nc1ccccc1 | . | . | . | . | .
CC1(C(=O)NC(=S)NNC(=O)c2ccncc2)CCCCC1 | . | . | . | . | .
COc1ccc(NC(=O)Nc2c(C)n(C)n(-c3ccccc3)c2=O)c(OC)c1 | / | . | . | . | /
C/C(=N\Nc1ccc(C(=O)O)cc1)c1ccc(Cl)s1 | / | . | 24 | 34 | /
Cc1cc(=O)oc2c3c(cc(OCC(=O)NC(Cc4ccc(Cl)cc4)C(=O)O)c12)OC(C)(C)CC3 (stereo unspecified) | / | . | . | . | /
COc1cc(/C=C2\SC(=S)N(NS(=O)(=O)c3ccc(C)cc3)C2=O)ccc1O | 24 | . | 24 | 39 | 37
NC(=NCCc1ccccc1)c1cccc([N+](=O)[O-])c1 | / | . | . | . | /
CN(C)C(CNC(=O)CCNC(=O)c1ccc(Cl)cc1)c1ccco1 (stereo unspecified) | / | . | . | . | /
O=C(OCCN1C(=O)c2cccc3c(N4CCOCC4)ccc(c23)C1=O)c1cccc(Cl)c1 | . | . | 23 | 22 | .
CCCCn1c(N)c(NCCC)c(=O)[nH]c1=O | . | . | . | . | .
COC(=O)c1ccccc1-c1c2ccc(=N)cc-2oc2cc(N)ccc12 | / | . | + | + | /
CNC(=O)C1CN(C(=O)c2cccc(S(=O)(=O)N3c4ccccc4CC3C)c2)c2ccccc2O1 (stereo unspecified) | / | . | . | . | /
CC1(C)Cc2c(cnn2-c2ccc(F)cc2)C(NC(=O)c2ccc(=O)oc2)C1 (stereo unspecified) | / | . | . | . | /
O=C(NNC(=S)NC(=O)C12CC3CC(CC(C3)C1)C2)c1ccncc1 | 54 | . | 61 | 71 | 85
Nc1c(C(=O)c2ccccc2)sc2nsc(SCCN3CCCC3)c12 | 13 | . | . | . | 26
Cc1ccc(NC(N)=S)cc1C | . | . | . | . | .
CCN(CC)c1ccc(/C=C2\C(=O)c3ccc(C(=O)O)cc3C2=O)cc1 | 23 | . | 161 | 66 | 69
Cn1cc(CN2CCCC(C(=O)Nc3cccc(-c4cc5ccccc5[nH]4)c3)C2)cn1 (stereo unspecified) | / | . | . | . | /
SMILES | TRPML3 agonist | OXTR potentiator | OXTR ag | V1R ag counter | TRPN1 ag
Cc1cc(S(=O)(=O)Nc2ccc(C(=O)NCC3(N4CCCCC4)CCCCC3)cc2)ccc1F | / | . | . | . | /
COCCCNc1c2c3c(cccc3[nH]c1=O)C(=O)c1ccccc1-2 | 105 | . | 590 | 533 | 203
CCN(CC)c1ccc2cc(-c3nc(-c4ccc(OC)cc4)cs3)c(=O)oc2c1 | 67 | . | 454 | 297 | 64
CCOc1ccc(NS(=O)(=O)c2ccc(C(=O)NCC3(N4CCCCC4)CCCCC3)cc2)cc1 | / | . | 36 | 25 | /
CCOC(=O)c1nn(-c2ccccc2)c2nnc(Cc3ccc(C)cc3)c(=O)n12 | . | 12 | . | . | .
COc1ccc(CCNCC(O)COc2cccc(Br)c2)cc1OC (stereo unspecified) | . | . | . | . | .
CCCCOC(=O)Nc1ccc(N(C)C)cc1 | . | . | . | . | .
O=C(N/N=C/c1ccc(O)cc1)c1ccc(COc2cc(Cl)ccc2Cl)o1 | . | . | 33 | 33 | 24
Cc1cc(C)c2c(=O)n(CC(=O)NC3CCCC3)sc2n1 | . | . | . | . | .
CCOC(=O)C1(Cc2ccccc2C)CCCN(S(=O)(=O)c2cccnc2)C1 (stereo unspecified) | . | . | . | . | .
